Bioassay records: PubChem BioAssay, Broad Institute
A selection: hits, their analogues and other compounds. The true share with any hit is near 3.5%.
FN deposition inh = fibronectin deposition inhibition; AH1F fibroblasts, Alexa488-fibronectin deposition fluorescence, overnight; inhibition, % at 12.6 µM; 0.086% of 350,000 active;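 active = mean inhibition across replicates of 30% or more, regardless of how many single replicates reach that level; inconclusive = mean under 30% yet at least half of replicates reach 30%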;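 also: positive control wells lacked labelled fibronectin entirely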
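Material: AH1F fibroblasts assembling fluorescent fibronectin matrix; amount: 10000 AH1F cells/well; medium: DMEM, 2% serum; reagent: Alexa488-fibronectin, 24 nM final in well; dosing: single compound dose, delivered by pin transfer; incubation: 1 h adhesion, overnight exposure; detection: fluorescence after three HBSS washes, excitation 485 nm, emission 525 nm; measure: fibronectin deposition inhibition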
PGC1a acetyl inh = modulators of PGC1a acetylation | inhibition, % at 15.6 µM | U2OS PGC1a acetylation, AlphaScreen anti-acetyl-lysine; with virally co-expressed GCN5 acetyltransferase | AID 651687 | 0.17% of 350,000 active;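 active = every replicate shows inhibition of at least 40%; inconclusive = mean inhibition at least 40% but some replicate below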;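 also: 0% = neutral control wells and 100% = positive control wells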
DENV2 CPE rescue = protects cells from dengue virus 2 cytopathic effect | DENV2-infected cells, cytopathic effect rescue, plate reader | AID 651640 | CPE inhibition, % at 9.99 µM | 1.7% of 350,000 active; in the data active = CPE inhibition above about 20%, passing the limit was not always enough; inconclusive = no clear call, values can overlap the other calls; tested in BHK-21 cells;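 also: 0% = median of neutral control wells and 100% = median of positive control wells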
Env fusion inh = blocks HIV Env-driven cell-cell fusion. HeLa-JRFL Env/CEM21 cell fusion, luciferase. inhibition, % at 12.3 µM. 1.1% of 360,000 active;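 active = mean replicate inhibition score of at least 50 and every replicate individually at or above 50; inconclusive = only one of the two criteria met; inactive = mean below 50 and not all replicates reaching 50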;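 also: 0% = plate neutral controls and 100% = maraviroc near 300 nM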
PglD inh = inhibitors of Campylobacter jejuni PglD acetyltransferase | purified PglD enzyme, DTNB colorimetric CoA detection | inhibition, % at 12.5 µM | 0.098% of 360,000 active; in the data active = inhibition above about 16%, passing the limit was not always enough; inconclusive = no clear call, values can overlap the other calls
rRNA inh HTS = selective bacterial rRNA inhibition in E. coli; E. coli WT GFP vs humanized-ribosome RFP mutants, fluorescence, 24 h; stronger effect = lower value; DMSO median 0, no signal -100; GFP signal change (wild-type ribosome), % (test concentration not listed); 1.6% of 350,000 active;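 active = significant combined selectivity score with lowered wild-type GFP, culture density cut under 30%, mutant RFP and density less affected; inactive = any of these conditions unmet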
The depositor's hits bear a star; ? = inconclusive; . = not tested or not shown; [ ] = remark or other dose.

SMILES | FN deposition inh | PGC1a acetyl inh | DENV2 CPE rescue | Env fusion inh | PglD inh | rRNA inh HTS
CN(CC(=O)Nc1cccc(Cl)c1)S(=O)(=O)c1ccc2[nH]c(=O)oc2c1 | 9 | 4 | -3 | -1 | -4 | -25*
CO[C@@H]1CN(C)C(=O)c2ccc(NC(=O)C3CCC3)cc2OC[C@@H](C)N(Cc2nccs2)C[C@@H]1C | -2 | . | 0 | . | -2 | -7
Cc1ccc(SCC(=O)OCC(=O)NCc2cccs2)cc1C | -2 | . | -6 | 0 | . | -3
COc1ccc(NC(=O)Nc2ccc3c(c2)C(=O)N([C@@H](C)CO)C[C@@H](C)[C@@H](CN(C)Cc2ccc(C(F)(F)F)cc2)O3)cc1 | . | 2 | 11 | ? | -1 | 0
CC(C)(C)c1ccc(C(=O)N2CCCCCC2=O)cc1 | 4 | . | . | 91* | 2 | .
C[C@H](CO)N1C[C@H](C)[C@H](CN(C)CC2CCCCC2)Oc2ccc(NS(=O)(=O)c3ccccc3)cc2C1=O | . | -2 | -4 | 22[16.7 µM] | 2 | 2
O=C(N1CCN(c2ccccc2)CC1)C12CC3CC(CC(C3)C1)C2 | . | -1 | . | . | 2 | -6
Cc1nnc(NC(=O)CSc2ncc(-c3ccccc3)[nH]2)s1 | -6 | 88* | 0 | -1 | 0 | 6
O=C(NC1CCC1)[C@H]1[C@H](CO)[C@H]2Cn3c(ccc(C4=CCCCC4)c3=O)[C@H]2N1C(=O)C1CCOCC1 | . | . | 65* | . | 3 | 1
Cn1c(SCC(=O)Nc2ccccc2-c2ccccc2)nnc1-c1ccco1 | . | . | 4 | . | 5 | -24*
COc1ccc(S(=O)(=O)N(C)C[C@@H]2Oc3ncc(-c4cccc(OC)c4)cc3C(=O)N([C@H](C)CO)C[C@@H]2C)cc1 | -21 | 4 | . | 7[16.7 µM] | . | -3
Cc1noc(C)c1NC(=O)N(C)C[C@H]1OCCCC[C@@H](C)Oc2ccc(NC(=O)Nc3ccc(C(F)(F)F)cc3)cc2C(=O)N([C@@H](C)CO)C[C@H]1C | 2 | -2 | 3 | 7[16.7 µM] | 1 | -3
Cc1ccc(S(=O)(=O)N(C)C[C@@H]2Oc3ccc(NC(=O)CCN4CCOCC4)cc3CC(=O)N([C@@H](C)CO)C[C@H]2C)cc1 | . | -16 | -5 | . | 3 | 1
O=S(=O)(c1cccs1)N1CCN(c2ccnc3cc(Cl)ccc23)CC1 | 3 | -13 | 64* | 18 | -2 | -33
O=C1O[C@H](c2ccccc2)[C@H](c2ccccc2)N2[C@H]1[C@@H](C(=O)N1CCCCCCC1)[C@]1(C(=O)Nc3ccccc31)[C@H]2c1ccccc1OCCO | . | -8 | 42* | 59*[16.7 µM] | 1 | .
COc1ccc(CN(C)C[C@@H]2Oc3ccc(NC(=O)Cn4cnnn4)cc3CC(=O)N([C@@H](C)CO)C[C@H]2C)cc1 | . | -8 | -5 | . | 1 | 0
COc1ccccc1C(=O)NCCC(=O)N1CCN(C(=O)c2ccco2)CC1 | 6 | . | ? | . | -6 | 3
NCCNC(=O)c1c(NC(=O)c2ccccc2)sc2c1CCCC2 | 0 | 0 | -6 | -12 | 1 | -22*
O=C(NC1CCCCC1)C(c1cccs1)N(Cc1cccs1)C(=O)c1ccco1 (stereo not drawn) | -1 | -6 | . | 84* | 1 | .
O=C(NCC1CCCO1)c1ccccc1OCc1ccc(Cl)cc1 (stereo not drawn) | 1 | -8 | 65* | . | 4 | -17
CC1CN(S(=O)(=O)c2cc(C(=O)NCCC3=CCCCC3)ccc2Cl)CC(C)O1 (stereo not drawn) | 7 | . | 7 | 68* | . | 3
COc1cc(NC(=O)NCc2ccco2)ccc1-c1ccc(NC(=O)NCc2ccco2)cc1OC | 0 | 48* | 11 | -50 | 0 | 16
COc1ccc(OCCn2c(N)nc3ccccc32)cc1 | -5 | . | 0 | 2 | 1 | -23
O=C(Nc1ccc(F)cc1)C1CCCN(S(=O)(=O)c2ccc3[nH]c(=O)ccc3c2)C1 (stereo not drawn) | -5 | 5 | 115* | 1 | -1 | 13
O=C(c1cc(COc2cccc(C(F)(F)F)c2)on1)N1CCC(c2ccncc2)CC1 | . | . | -5 | 72* | -8 | -52
SMILES | FN deposition inh | PGC1a acetyl inh | DENV2 CPE rescue | Env fusion inh | PglD inh | rRNA inh HTS
O=[N+]([O-])c1cccc(COc2ccccc2CN2CCOCC2)c1 | -2 | -9 | 6 | 56* | -2 | 8
COCC(=O)Nc1ccc2c(c1)[C@H]1C[C@H](CC(=O)N3CCc4ccccc4C3)O[C@H](CO)[C@H]1O2 | . | 14 | -6 | . | 1 | 0
O=C(Nc1ccc(F)cc1)Nc1ccc2c(c1)[C@@H]1C[C@H](CC(=O)N3CCCCC3)O[C@H](CO)[C@@H]1O2 | -10 | -5 | 3 | 90*[16.7 µM] | 1 | -3
O=C(c1ccc2c(c1)OCO2)N1CC2(C1)[C@H](c1ccccc1)[C@H](CO)N2C(=O)C1CC1 | -6 | 2 | 38* | . | . | -1
CO[C@@H]1CN(C)C(=O)c2ccc(NS(C)(=O)=O)cc2OC[C@@H](C)N(C(=O)NC(C)C)C[C@@H]1C | 2 | 3 | -6 | . | . | 2
C[C@H]1CN([C@@H](C)CO)C(=O)Cc2cc(NC(=O)Cc3cn(C)c4ccccc34)ccc2O[C@H]1CN(C)C(=O)NC1CCCCC1 | . | 3 | 3 | . | 3 | .
COc1ccc(S(=O)(=O)N(C)C[C@@H]2Oc3ccc(NC(=O)Cn4cnnn4)cc3CC(=O)N([C@H](C)CO)C[C@@H]2C)cc1 | . | 3 | -1 | 90*[16.7 µM] | -1 | 4
COCC(=O)Nc1ccc2c(c1)OC[C@@H](C)NC[C@H](C)[C@H](OC)CN(C)C2=O | 5 | . | 30* | -2[16.7 µM] | -2 | 0
CO[C@H]1CN(C)C(=O)c2cc(NC(=O)Nc3cc(F)ccc3F)ccc2OC[C@@H](C)N(C(=O)c2ccccn2)C[C@H]1C | 12 | -10 | 6 | 3[16.7 µM] | 3 | 1
C[C@H](CO)N1C[C@H](C)[C@@H](CN(C)Cc2cccnc2)Oc2cc(-c3ccccc3F)ccc2S1(=O)=O | 4 | -17 | 46* | . | . | -42
Cc1noc(C)c1S(=O)(=O)Nc1ccc2c(c1)C(=O)N([C@H](C)CO)C[C@@H](C)[C@H](CN(C)Cc1ccncc1)OCCCC[C@H](C)O2 | . | 2 | 4 | -6[16.7 µM] | 0 | 4
